We go through eight molecules from ChEMBL document CHEMBL1142669, “Synthesis and evaluation of double-prodrugs against HIV. Conjugation of D4T with 6-benzyl-1-(ethoxymethyl)-5-isopropyluracil (MKC-442, emivirine)-type reverse transcriptase inhibitors via the SATE prodrug approach” (J Med Chem, 2005).

In general, CC50 refers to the concentration at which the toxic effect on the cells reaches its halfway point. Read a high CC50 as lower toxicity to the cells.

Assay [1] deals with Human immunodeficiency virus 2. Description: Effective dose was measured against human immunodeficiency virus type 2 in thymidine-kinase-deficient CEM Cells; experiment 2. Particulars: Human immunodeficiency virus 2, CCRF-CEM; read-out: ED50 (the source's name). In kind it is functional. The method, boiled down: (§1)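 HIV-2 strain SBL 6669 in CEM TK- cells, infected at 0.005 MOI and kept with compound dilutions for 6 days, with infected and uninfected controls. Readout was HIV-2 antigen ELISA. The 50% effective value was interpolated from % inhibition versus concentration plots. Each line is one of three independent tests.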

For assay [2], the system named is Human immunodeficiency virus 2. Description: Effective concentration of compound to inhibit human immunodeficiency virus HIV-2 multiplication in MT-4 infected cells. The assay is classed as functional, organism-based. The method, boiled down: (§2)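 MT-4 cells were infected at 0.005 MOI and cultured 6 days in growth medium (RPMI 1640, 10% heat-inactivated FCS, antibiotics) with the compound dilutions. Infected and uninfected cultures without compound ran in parallel. HIV expression was quantified indirectly by MTT assay. EC50 was interpolated from plots of percent inhibition versus concentration.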

The test system of another assay is CCRF-CEM. Description: Cytotoxic concentration was measured in CEM wild-type/thymidine-kinase-deficient CEM Cells. In kind it is functional. Particulars: Homo sapiens. The method, boiled down: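 Uninfected CEM wild-type and CEM TK- cultures were exposed to the compound dilutions in parallel with the antiviral tests. Cell growth inhibition of 30% versus control cultures was considered significant. CC50 was interpolated from plots of percent inhibition against concentration.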

Assay [3] has as its system Human immunodeficiency virus 1. Description: Effective concentration of compound to inhibit human immunodeficiency virus HIV-1 strain N119 multiplication in MT-4 infected cells. In kind it is functional, organism-based. The method, boiled down:
as §2

Assay [4] concerns Human immunodeficiency virus 2. Description: Effective dose was measured against human immunodeficiency virus type 2 in thymidine-kinase-deficient CEM Cells; experiment 3. Particulars: Human immunodeficiency virus 2, CCRF-CEM; read-out: ED50 (the source's name). The assay is classed as functional. A digest of the protocol:
as §1

In assay [5] the test system is Human immunodeficiency virus 2. Description: Effective dose was measured against human immunodeficiency virus type 2 in thymidine-kinase-deficient CEM Cells; experiment 1. In kind it is functional. Particulars: Human immunodeficiency virus 2, CCRF-CEM; read-out: ED50 (the source's name). The method, boiled down:
as §1

Assay [6] relates to Human immunodeficiency virus 2. Nature of the assay: Effective concentration of compound to inhibit human immunodeficiency virus HIV-2 multiplication in CEM wild type cells. The assay is classed as functional, organism-based. Particulars: Human immunodeficiency virus 2, CCRF-CEM. A digest of the protocol:
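CEM wild-type cells were infected at 0.005 MOI and held 6 days in growth medium containing the compound dilutions, alongside untreated infected and uninfected controls. HIV-1 or HIV-2 antigen was detected by ELISA. EC50 was interpolated from plots of percent inhibition versus concentration.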

Assay [7] concerns Human immunodeficiency virus 2. Nature of the assay: Effective concentration of compound to inhibit human immunodeficiency virus HIV-2 multiplication in thymidine-kinase-deficient CEM cells. Particulars: Human immunodeficiency virus 2, CCRF-CEM. In kind it is functional, organism-based. A digest of the protocol: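 Thymidine-kinase-deficient CEM cells were infected with HIV-2 at 0.005 MOI and incubated 6 days with compound dilutions, alongside infected and uninfected controls without compound. Virus expression was quantified by HIV-2 antigen ELISA. ED50 was interpolated from percent inhibition versus concentration plots; three independent tests.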

Assay [8] has as its system Human immunodeficiency virus 1. Nature of the assay: Effective concentration of compound to inhibit human immunodeficiency virus HIV-1 wild type strain IIIB multiplication in MT-4 infected cells. The assay is classed as functional, organism-based. A digest of the protocol:
as §2

The test system of the next assay is MT4. Nature of the assay: Cytotoxic concentration required to reduce the viability of normal uninfected MT-4 cells. The assay is classed as functional. Particulars: Homo sapiens. A digest of the protocol:
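Uninfected MT-4 cultures were grown with the same compound dilutions as the antiviral assay, run in parallel. A 30% inhibition of cell growth relative to control cultures counted as significant. CC50 was interpolated from plots of percent inhibition versus compound concentration.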

Assay [9] concerns Human immunodeficiency virus 1. Nature of the assay: Effective concentration of compound to inhibit human immunodeficiency virus HIV-1 wild type strain IIIB multiplication in thymidine-kinase-deficient CEM cells. The assay is classed as functional, organism-based. Particulars: Human immunodeficiency virus 1, CCRF-CEM. The method, boiled down: (§3)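 HIV-1 strains HTLV-IIIB (wild type) and N119 (RT Y181C) were grown in H9 cells in RPMI 1640 with 10% heat-inactivated FCS. CEM wt or CEM TK- cells were infected at 0.005 MOI with compound dilutions for 6 days, alongside infected and uninfected controls. HIV expression was read by HIV-1 antigen ELISA. IC50 was interpolated from % inhibition versus concentration plots.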

Assay [10] concerns Human immunodeficiency virus 1. Nature of the assay: Effective concentration of compound to inhibit human immunodeficiency virus HIV-1 wild type strain IIIB multiplication in CEM wild type cells. Particulars: Human immunodeficiency virus 1, CCRF-CEM. The assay is classed as functional, organism-based. A digest of the protocol:
as §3

Assay [11] concerns Human immunodeficiency virus 1. Nature of the assay: Effective concentration of compound to inhibit human immunodeficiency virus HIV-1 strain N119 multiplication in CEM wild type cells. The assay is classed as functional, organism-based. Particulars: Human immunodeficiency virus 1, CCRF-CEM. A digest of the protocol:
as §3

In assay [12] the test system is Human immunodeficiency virus 1. Description: Effective concentration of compound to inhibit human immunodeficiency virus HIV-1 strain N119 multiplication in thymidine-kinase-deficient CEM cells. Particulars: Human immunodeficiency virus 1, CCRF-CEM. In kind it is functional, organism-based. The method, boiled down: as §3

Each structure is given as a SMILES string. A value given as a limit tells only on which side of the number the result lay.

In the case of `CCc1c(Cc2cc(C)cc(C)c2)n(COCc2ccc(O[P@](=O)(OCCSC(=O)C(C)(C)C)OC[C@@H]3C=C[C@H](n4cc(C)c(=O)[nH]c4=O)O3)cc2)c(=O)[nH]c1=O`, the EC50 in assay [1] was found to be 2 µM; in assay [2], 4 µM; in assay [3] it was 0.4 µM; in [4], 2 µM; in assay [5], 3 µM; in [6], 0.1 µM. Also, the EC50 came out at 2 µM in assay [7] and 0.003 µM in assay [8]. Further, the CC50 with CCRF-CEM was 32 µM; in the assay on MT4 it was 35 µM.

Turning to `CCc1c(Cc2cc(C)cc(C)c2)n(COC/C=C/c2ccc(OC(=O)c3ccccc3)cc2)c(=O)[nH]c1=O`, the EC50 was found to be 1 µM in assay [3] and 0.005 µM in assay [8]. In the assay with MT4, this molecule yielded a CC50 of 35 µM.

On to `CCc1c(Cc2cc(C)cc(C)c2)n(COC/C=C/c2ccc(O)cc2)c(=O)[nH]c1=O`, for which the EC50 in assay [2] was over 10 µM; in assay [9], 0.006 µM; in [10], 0.002 µM; in [3], 2.4 µM; in assay [11], 0.4 µM; in [6] it was over 10 µM. For the same molecule, the EC50 in assay [7] is over 10 µM; in [8] it was 0.02 µM; in assay [12], 0.2 µM. The CC50 is 32 µM in the assay on CCRF-CEM and 35 µM in the assay with MT4.

On to `CCc1c(Cc2cc(C)cc(C)c2)n(COC/C=C/c2ccc(O[P@](=O)(OCCSC(=O)C(C)(C)C)OC[C@@H]3C=C[C@H](n4cc(C)c(=O)[nH]c4=O)O3)cc2)c(=O)[nH]c1=O`, for which the EC50 in [1] was 4 µM; in [9], 0.005 µM; in assay [10], 0.01 µM; in assay [3] it was 3.3 µM; in [11], 0.3 µM; in assay [4], 5 µM. Besides, the EC50 in [5] came out at 3 µM; in [6], 0.1 µM; in assay [7], 4 µM; in assay [8], 0.04 µM; in assay [12] it was 0.2 µM. Besides, the figures for the CC50 with CCRF-CEM and with MT4 were 32 µM and 35 µM, respectively.

As to `CCOCn1c(Cc2ccccc2)c(C(C)C)c(=O)n(C(=O)c2ccc(OP(=O)(OCCSC(=O)C(C)(C)C)OCC3C=CC(n4cc(C)c(=O)[nH]c4=O)O3)cc2)c1=O` (centres undefined), the EC50 in assay [1] was 3 µM; in assay [9], 0.006 µM; in assay [10], 0.03 µM; in [3], 2.7 µM; in [11], 0.03 µM; in [4], 4 µM. In addition, the EC50 in [5] came out at 3 µM; in assay [6] it was 0.02 µM; in assay [7] it was 3 µM; in assay [8] it was 0.03 µM; in assay [12], 0.3 µM. Moreover, the CC50 with CCRF-CEM was found to be 32 µM; with MT4 it was 35 µM.

Consider `CCc1c(Cc2cc(C)cc(C)c2)n(COCc2ccc(OCc3ccccc3)cc2)c(=O)[nH]c1=O`, for which the EC50 in [3] is 0.3 µM; in assay [8] it was 0.03 µM. The molecule further had a CC50 in the assay on MT4 of 12 µM.

For the molecule `CCOCn1c(Cc2ccccc2)c(C(C)C)c(=O)[nH]c1=O` [EMIVIRINE], the EC50 is over 10 µM in [2]; over 10 µM in [9]; 0.03 µM in [10]; 79 µM in [3]; over 100 µM in assay [11]; over 10 µM in assay [6]. Moreover, the EC50 in assay [7] and in assay [12] was over 10 µM each time. The CC50 in the assay with CCRF-CEM and with MT4 was over 100 µM in each case.

Consider `Cc1cn([C@H]2C=C[C@@H](CO)O2)c(=O)[nH]c1=O` [STAVUDINE], for which the EC50 was 0.5 µM in assay [2]; over 10 µM in [9]; 0.3 µM in [10]; 1.8 µM in [3]; 0.8 µM in assay [11]; 0.1 µM in assay [6]. The values for the EC50 in assay [7], in assay [8] and in assay [12] were over 10 µM, 0.5 µM and over 10 µM, respectively. Moreover, the CC50 in the assay on CCRF-CEM and with MT4 was over 100 µM in each case.
